EWS-Fli block: inhibitors of EWS/Fli oncoprotein transcriptional activity | inhibition, % at 12.6 µM | 350,000 compounds, 0.67% hits | A673 NR0B1-luciferase reporter, viability-normalised;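 active means mean inhibition of at least 50% after viability correction, with every replicate also passing that limit; inconclusive means mean reaches 50% but only one of two replicates passes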;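 further: firefly luciferase signal divided by Alamar Blue viability fluorescence both relative to DMSO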
LMP1 NFkB inh: Epstein-Barr LMP1 NF-kappaB reporter inhibition; LMP1-induced NF-kappaB luciferase reporter cells, luminescence; inhibition, % at 12.5 µM; 350,000 compounds, 0.69% hits; AID 504558; in the data active means inhibition above about 41%; inconclusive means no clear call, values can overlap the other calls
Shn3 3UTR inh: inhibitors of Schnurri-3 3'UTR reporter in osteoblasts. Clone20 osteoblast Shn3 3'UTR firefly luciferase, 24 h. inhibition, % at 12.5 µM. 360,000 compounds, 0.52% hits;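 active means mean inhibition of at least 75% with every replicate also reaching 75%; inconclusive means mean inhibition at least 75% but some replicate below; inactive means mean inhibition below 75%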
aSyn UTR inh: 5' untranslated region of α-synuclein, MLPCN primary screen | alpha-synuclein 5'UTR reporter, inhibitor activity | inhibition, % (tested at 7.5 µM) | 300,000 compounds, 0.82% hits; in the data active means inhibition above about 60%; inconclusive means no clear call, values can overlap the other calls;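 further: H4 neuroglioblastoma cells stably carrying SNCA 5'UTR luciferase fusion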
FN deposition inh: fibronectin deposition inhibition; AH1F fibroblasts, Alexa488-fibronectin deposition fluorescence, overnight; inhibition, % at 12.6 µM; 350,000 compounds, 0.086% hits;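 active means mean inhibition across replicates of 30% or more, regardless of how many single replicates reach that level; inconclusive means mean under 30% yet at least half of replicates reach 30%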
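Test system: AH1F fibroblast monolayer depositing Alexa488-labelled fibronectin into matrix. Input: 10000 cells per well. Technique: fluorescence, ex 485 nm, em 525 nm. Buffer or medium: DMEM plus 2% serum, read in PBS. Timing: 1 h cell adhesion before compound, then overnight fibronectin incubation. Compound: single dose, pinned. Read-out basis: inhibition from reduced deposited-fibronectin fluorescence.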
PAX8 reporter: lowers PAX8-driven luciferase in RMG-I cells. inhibition, % at 12.6 µM. AID 652154. RMG-I TPO-luciferase reporter, SteadyGlo, 24 h. 360,000 compounds, 1.2% hits;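 active means mean replicate inhibition at least 60% with every replicate also reaching 60%; inconclusive means only one of the two criteria is met; inactive means mean below 60% and not all replicates reaching 60%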;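 further: luciferase light reporting Pax8 driven TPO promoter activity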
Of the large screens only hits and unclear results are named; the others gave an inactive call; ! = not confirmed by another sample. Compounds with a hit are over-represented: about 2.1% of the library has one in this group of screens.

CC(C)NC(=O)N[C@@H]1CC[C@H](CCN)O[C@H]1CO	none (no result: LMP1 NFkB inh, Shn3 3UTR inh, aSyn UTR inh)
Cc1cc(C)cc(NC(=O)/C(C#N)=C/c2cn(CC(=O)NCc3ccco3)c3ccccc23)c1	aSyn UTR inh 110.5 (no result: EWS-Fli block)
O=C(C=C1SCCS1)/C=C/c1ccco1	LMP1 NFkB inh 86 (no result: EWS-Fli block, FN deposition inh, PAX8 reporter)
CC1(C)Cc2nc3sc4c(SCC(=O)NCc5ccccc5)ncnc4c3cc2CO1	aSyn UTR inh 64.0 (no result: EWS-Fli block)
O=C(c1ccco1)N1CCN(C(=O)N2c3ccccc3Sc3ccccc32)CC1	EWS-Fli block 54, aSyn UTR inh 81 (no result: FN deposition inh, PAX8 reporter)
O=C(c1ccco1)N1c2ccccc2Sc2ccccc21	none (no result: EWS-Fli block, FN deposition inh, PAX8 reporter)
CCOC(=O)C1(Cc2ccccc2)CCCN(Cc2ccccn2)C1 (stereo unspecified)	FN deposition inh 31
O=C(C[C@@H]1C=C[C@H](NC(=O)C2CCOCC2)[C@H](CO)O1)NCC1CC1	none (no result: LMP1 NFkB inh, Shn3 3UTR inh, aSyn UTR inh, FN deposition inh)
O=C(NC1CCCCC1)N1C[C@@H]2N[C@H](C1)C2c1ccc(-c2cccc(F)c2)cc1 (stereo partly specified)	PAX8 reporter 62.6! (no result: LMP1 NFkB inh, Shn3 3UTR inh, aSyn UTR inh)
CO[C@H]1CN(C)C(=O)c2cc(NS(=O)(=O)c3cccc(F)c3)ccc2OC[C@@H](C)NC[C@@H]1C	none (no result: LMP1 NFkB inh, Shn3 3UTR inh, aSyn UTR inh)
CC(=O)Nc1cccc2c1C(=O)N(c1cccc(OC(C)=O)c1)C2=O	none
C[C@@H]1CCCCO[C@H](CN(C)C(=O)c2ccccc2)[C@H](C)CN([C@@H](C)CO)C(=O)c2cc(NS(=O)(=O)c3cn(C)cn3)ccc2O1	none (no result: LMP1 NFkB inh, Shn3 3UTR inh, aSyn UTR inh)
Cc1cccc(S(=O)(=O)N2C[C@H](O)COC[C@@H]3O[C@H](CC(=O)NCc4ccncn4)CC[C@H]32)c1	none (no result: LMP1 NFkB inh, Shn3 3UTR inh, aSyn UTR inh)
CO[C@@H]1CN(C)C(=O)c2ccc(NC(C)=O)cc2OC[C@@H](C)N(CC2CCCCC2)C[C@H]1C	none (no result: EWS-Fli block, LMP1 NFkB inh, Shn3 3UTR inh, aSyn UTR inh, PAX8 reporter)
O=[N+]([O-])c1cc(Cl)cc(/C=N\Nc2ccccn2)c1O	Shn3 3UTR inh 89, aSyn UTR inh 90 (no result: EWS-Fli block, FN deposition inh, PAX8 reporter)
CC(C)(C)OC(=O)NCCCCCNC(=O)c1nc[nH]c1C(=O)NCc1ccc(CNC(=O)OC(C)(C)C)cc1	Shn3 3UTR inh 88.9, PAX8 reporter 72.5 (no result: aSyn UTR inh)
CCSC1=C(C#N)C(c2ccc(C)o2)CC(=O)N1 (stereo unspecified)	LMP1 NFkB inh 49
COC(=O)C1CCC(=O)N1C(c1ccc(OC)cc1)c1cc(OC)c(OC)c(OC)c1 (stereo unspecified)	PAX8 reporter 75.5 (no result: aSyn UTR inh)
Cc1ccc(NC(=O)Cc2ccc(Cl)cc2)cc1S(=O)(=O)N1CCCCCC1	none (no result: aSyn UTR inh)
O=C(O)c1cc2c(N3CCC(Cc4ccccc4)CC3)ncnc2s1	none
CNC[C@@H]1Oc2c(NC(=O)NC(C)C)cccc2C(=O)N([C@@H](C)CO)C[C@@H]1C	none (no result: EWS-Fli block, LMP1 NFkB inh, Shn3 3UTR inh, aSyn UTR inh, FN deposition inh)
Nc1cccc(CN2CCCC2)c1	none
CCc1ccc2nc(SCC(=O)Nc3ccccc3N3CCOCC3)c(C#N)cc2c1	EWS-Fli block 59
COc1cccc(/C=N/Nc2ncnc3c2ncn3Cc2ccccc2)c1O	LMP1 NFkB inh 78, Shn3 3UTR inh 90, aSyn UTR inh 102
Nc1nc(N)nc(-c2cc(Cl)ccc2Cl)n1	LMP1 NFkB inh 84
O=C(C[C@H]1CC[C@@H]2[C@H](COC[C@@H](O)CN2Cc2ccc(Oc3ccccc3)cc2)O1)N1CCc2ccccc2C1	none (no result: LMP1 NFkB inh, Shn3 3UTR inh, aSyn UTR inh, FN deposition inh)
C[C@@H]1CN([C@@H](C)CO)C(=O)c2cc(NS(=O)(=O)c3ccc(F)cc3)ccc2O[C@H]1CN(C)Cc1ccc2c(c1)OCO2	none (no result: LMP1 NFkB inh, Shn3 3UTR inh, aSyn UTR inh)
COC(=O)c1cccc(Nc2c3c(nc4ccccc24)CCC3)c1	none
CN(C)S(=O)(=O)c1cccc(NC(=S)N/N=C/c2cccc(O)c2)c1	none
C[C@H]1CN([C@@H](C)CO)C(=O)c2cccc(NC(=O)CCCCCC(=O)Nc3ccccc3N)c2O[C@@H]1CN(C)Cc1ccc(Cl)c(Cl)c1	PAX8 reporter 65.1 (no result: EWS-Fli block, LMP1 NFkB inh, Shn3 3UTR inh, aSyn UTR inh)
O=S(=O)(Nc1nc2ccccc2nc1N1CCc2ccccc2C1)c1ccc(Cl)cc1	aSyn UTR inh 86 (no result: EWS-Fli block)
O=C1c2cccc(O)c2C(=O)c2c(O)cccc21	none (no result: EWS-Fli block, LMP1 NFkB inh, Shn3 3UTR inh, FN deposition inh, PAX8 reporter)

Source: PubChem BioAssay (Broad Institute)
